Source: ChEMBL document CHEMBL3045714, “Insect antifeedants from tropical plants: structures of dumnin and dumsenin” (2004)

Legend:
Assay type in all cases: functional
Pectinophora gossypiella [1] = test: Antifeedant activity against second-instar larvae of Pectinophora gossypiella (pink bollworm) assessed as concentration required for 95 % protection of host plant substrate after 48 hr by leaf disk assay
Method in brief: (§1)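 Leaf disks (1 cm²) punched from glandless cotton cultivar, randomized, 12 per Petri dish on moistened filter paper; alternate disks treated on upper surface with 25 μL acetone or 0–100 μg sample in 25 μL acetone. Three larvae per dish, 22 °C, dark, 48 h; percent disk area eaten vs control scored visually. PC50/PC95 = ca. 50/95% protection; triplicate on separate occasions, mean.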

Pectinophora gossypiella [2] = test: Antifeedant activity against second-instar larvae of Pectinophora gossypiella (pink bollworm) assessed as concentration required for 50 % protection of host plant substrate after 48 hr by leaf disk assay; method in brief: as §1
Spodoptera frugiperda [3] = test: Antifeedant activity against second-instar larvae of Spodoptera frugiperda (fall armyworm) assessed as concentration required for 95 % protection of host plant substrate after 48 hr by leaf disk assay; method in brief: as §1
Spodoptera frugiperda [4] = test: Antifeedant activity against second-instar larvae of Spodoptera frugiperda (fall armyworm) assessed as concentration required for 50 % protection of host plant substrate after 48 hr by leaf disk assay; method in brief: as §1

Compound	PC95 (Pectinophora gossypiella [1]) [µg/mL]	PC50 (Pectinophora gossypiella [2]) [µg/mL]	PC95 (Spodoptera frugiperda [3]) [µg/mL]	PC50 (Spodoptera frugiperda [4]) [µg/mL]
CC(=O)O[C@H]1[C@H](OC(C)=O)[C@]2(C)[C@@H](c3ccoc3)C[C@@H]3O[C@@]32[C@@]2(C)[C@H](OC(=O)Cc3ccccc3)C[C@H]3C(C)(C)O[C@]4(O)C(=O)CC[C@]34[C@@H]12 [DUMNIN]	16	1		
CC(=O)O[C@H]1[C@H](OC(C)=O)[C@@]2(C)C(=CC[C@@H]2c2ccoc2)[C@@]2(C)C(=O)C[C@H]3C(C)(C)O[C@]4(O)C(=O)CC[C@]34[C@@H]12 [DUMSENIN]	8	2	4	1
CC(=O)O[C@H]1[C@H](OC(C)=O)[C@]2(C)[C@@H](c3ccoc3)C[C@@H]3O[C@@]32[C@@]2(C)[C@H](OC(=O)CC(C)C)C[C@H]3C(C)(C)O[C@]4(O)C(=O)CC[C@]34[C@@H]12 [DUMSIN]	8	1		
CC(=O)O[C@@H]1[C@@H]2[C@@]34CC(=O)C[C@@H]3OC(C)(C)[C@@H]4CC(=O)[C@@]2(C)[C@@]23O[C@@H]2C[C@H](c2ccoc2)[C@]3(C)[C@H]1OC(C)=O [ZUMSIN]	8	1	16	2
